Rows were chosen to be rich in hits. Some 2% of all compounds tested hit in one or more screens of this group.
NR2E3 ag-1: agonists of human NR2E3 nuclear receptor; 0.35% of 360,000 active; inhibition of corepressor binding, % at 3.98 µM; CHO-S Gal4-NCOR/VP16-NR2E3 two-hybrid, luciferase; Q9Y5X4;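 active = inhibition above the mean of all tested compounds plus 3 SD, cut at about 70% in these data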;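 note: 0% = DMSO with NR2E3 transfected cells and 100% = cells lacking NR2E3 construct; higher means lower luciferase signal from less NR2E3 corepressor binding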
Target sequence (Q9Y5X4 whole entry, looked up, the tested form may be a part): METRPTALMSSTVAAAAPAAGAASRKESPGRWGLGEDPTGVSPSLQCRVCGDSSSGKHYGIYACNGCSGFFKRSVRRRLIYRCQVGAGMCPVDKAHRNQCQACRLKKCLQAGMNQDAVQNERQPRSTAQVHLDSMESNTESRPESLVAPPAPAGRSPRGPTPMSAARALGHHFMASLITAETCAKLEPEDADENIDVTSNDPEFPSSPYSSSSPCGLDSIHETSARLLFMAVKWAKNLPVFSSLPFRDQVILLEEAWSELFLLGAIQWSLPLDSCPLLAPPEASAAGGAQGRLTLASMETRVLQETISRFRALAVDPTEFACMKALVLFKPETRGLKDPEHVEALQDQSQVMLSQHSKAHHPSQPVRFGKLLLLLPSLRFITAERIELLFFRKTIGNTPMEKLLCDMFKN
GAA850 FXN act: frataxin GAA850 promoter activation. HEK293 lucGAA850 FXN promoter luciferase reporter, 24 h; percent of 10 µM SAHA response. activation, % at 6 µM. 0.56% of 360,000 active;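 active = activation above the average of all compounds screened plus 3 SD, cutoff fixed separately per campaign, cut at about 7.5% in these data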;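 note: 0% = DMSO wells and 100% = 10 µM SAHA wells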
T cell HTS: T cell immune modulators affecting CD8 T cell-vesicle binding; 0.068% of 330,000 active; 2C CD8+ T cell-vesicle binding, flow cytometry; stronger effect = lower value; response (vesicle binding), % at 7 µM;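 active = response, share of CD8 T cells binding vesicles, and their 90th percentile fluorescence all below set limits, cut at about 80% in these data, passing the limit was not always enough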;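 note: values below 100% mean blocked vesicle binding to the CD8+ T cells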
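Assay system – 2C mouse CD8+ T cells · Also added – QL9-loaded Drosophila micro-vesicles · Timing – Cell–vesicle co-incubation 1.5 h at 37 °C, staining 20 min on ice · Signal – flow cytometry of vesicle-bound cells · Measure – percent CD8+ FL2 mean versus row control · Controls – Peptide-free naked vesicles (low) and QL9 vesicles with 0.7% DMSO vehicle (high)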
Myeloid diff MLP: promotes myeloid progenitor differentiation | ER-HoxA9 myeloid progenitors, lysozyme-GFP differentiation, flow cytometry | 1% of 360,000 active | calls only at 10 µM;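 active = normalized GFP-positive differentiation at or above the plate's own cutoff, the solvent-only control mean plus 3 SD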;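 note: cells exposed to compound for four days before flow analysis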
NR2E3 ag-2: activates human photoreceptor nuclear receptor NR2E3; AID 2300; GST-NR2E3/biotin-RetCOR TR-FRET, 1536-well; 0.12% of 320,000 active; inhibition of corepressor binding, % at 4.78 µM; Q9Y5X4;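 active = percent inhibition above the cutoff of mean plus 3 SD of all tested compounds, set per screening campaign, cut at about 20% in these data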;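 note: 0% = DMSO wells and 100% = biotin wells as full block of FRET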
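System: GST-tagged NR2E3 plus biotinylated RetCOR corepressor; Amount: 1.35 nM GST-tagged NR2E3 final; Dosing: single nominal compound dose of 4.8 µM; Schedule: 5 h incubation at 4 °C; Technique: TR-FRET with europium anti-GST and streptavidin-D2, 340 nm excitation; Controls: biotin wells as high control, 0.6% DMSO wells as low control.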
Myeloid diff CP1: myeloid differentiation induction; shares compounds with Myeloid diff MLP; ER-HoxA9 myeloid progenitors, GFP/Mac1 double-positive flow; calls only; 2% of 2,300 active;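 active = share of green or green-and-red cells above 9 and 9% in run 1 or 4 and 3% in run 2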
GFP autofluor: flagged as fluorescent in myeloid differentiation counter-screen; shares compounds with Myeloid diff MLP; ER-HoxA9 myeloid progenitors, no estrogen, GFP autofluorescence flow cytometry; vehicle wells 0%, positive control 100%; fluorescence response, % (no concentration beside the values); 7.4% of 2,300 active; AID 651707;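 active = over 5% cells positive for green fluorescent reporter, or over 2% positive for both it and APC stain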;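 note: range taken on the double positive population between DMSO and positive control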
* marks the source's active call; other numbers are inactive results; i = inactive; ? = inconclusive; . = no result given; + = active, no number.

SMILES	NR2E3 ag-1	GAA850 FXN act	T cell HTS	Myeloid diff MLP	NR2E3 ag-2	Myeloid diff CP1	GFP autofluor
COc1cccc(CNS(=O)(=O)c2ccc3c(c2)C(C)(C)C(=O)N3C)c1	18.8	1.9	i	i	-4.9	.	.
CCN(CC(=O)NCc1ccc(Cl)cc1)C(=O)c1cnc(Cl)c(Cl)c1	0.1	0.5	374.9	i	2.7	.	.
COC(=O)C1=CN(c2ccc(F)cc2)C(N)=C(C#N)C1c1ccc(-c2ccccc2)cc1 (configuration not stated)	.	.	.	i	.	.	.
COc1cc(/C=C2/SC(=S)N(CCC(=O)N3CCN(C)CC3)C2=O)cc(OC)c1OC	-13.3	-2.2	.	i	.	.	.
CCN(CC)S(=O)(=O)c1cc(C(=O)OC)ccc1Cl	-22.0	2.8	295.3	i	2.0	.	.
COc1cccc(CNc2ccc(S(N)(=O)=O)cc2)c1OCc1ccccc1F	-13.6	-0.1	272.5	i	-4.7	.	.
COC(=O)c1ccc(N=Cc2c(C(F)(F)F)[nH]n(C)c2=O)cc1	-34.5	2.8	121.8	i	-3.6	.	.
O=C(c1ccc(S(=O)(=O)N2CCOCC2)cc1)N1CCN(c2ccc(F)cc2)CC1	-12.6	2.1	454.9	i	3.9	i	0.0
COc1cc(C(=O)NCC(c2ccco2)N2CCCC2)ccc1OCc1ccc(Cl)cc1Cl (configuration not stated)	8.2	0.0	.	+	.	i	4.0
CCOC(=O)CN1C(=O)C2(OCCCO2)c2ccccc21	-11.4	-0.1	341.8	i	4.1	.	.
c1ccc(SC23CCCCN(CCC2)[C@]32CO2)cc1 (some centres not stated)	-13.6	.	.	i	.	.	.
CCC(=O)NC(=S)Nc1ccc(NC(=O)c2ccccc2[N+](=O)[O-])cc1	0.7	0.1	120.2	i	-3.3	i	0.7
O=C(NC1CCN(Cc2ccccc2)CC1)C1CCCN(c2nnc(-n3cccc3)s2)C1 (configuration not stated)	14.7	-2.4	464.7	i	-0.5	i	0.0
CN(CCOc1ccccc1)CC(=O)Nc1cc([N+](=O)[O-])ccc1Cl	5.2	0.7	153.3	i	-0.2	.	.
Cc1oc(-c2ccccc2F)nc1CS(=O)(=O)CC(=O)NCCN(C)C1CCCCC1	9.5	-1.4	739.4	i	-1.9	i	0.5
CC(C)C1O/C(=N/C(=O)Nc2ccc(Cl)c(Cl)c2)NC1=O (configuration not stated)	2.2	0.8	303.5	i	1.9	i	0.0
CN1c2ccccc2C(C)(C)C12C=Cc1cc(O)ccc1O2 (configuration not stated)	10.6	2.2	452.7	+	1.5	i	53.3*
Cc1cc(C)n2nc3nc4c(cc3c2n1)CCCC4	-16.0	-0.6	480.1	i	0.3	i	0.0
Cc1cccc(NC(=S)NCC23C=CC(O2)C2C(=O)N(c4ccc(Cl)cc4)C(=O)C23)c1 (configuration not stated)	7.9	1.2	292.3	+	1.2	i	0.6
CCOCCn1c(CN(Cc2ccccc2)Cc2ccccc2)nc2c1c(=O)[nH]c(=O)n2C	-10.2	-0.7	320.7	+	3.1	i	0.3
Cc1nc(SCC(=O)c2cc3ccccc3oc2=O)c(C#N)c(-c2ccccc2)c1C(=O)Nc1ccccc1	-6.2	0.3	283.7	i	2.6	i	0.0
COc1ccccc1-c1nnc(-c2ccc(C)cc2)o1	-106.2	2.8	194.1	i	2.1	.	.
COC(=O)c1ccc(CSc2nc3ccccc3c(=O)n2-c2ccc(OC)c(OC)c2)o1	-13.6	7.2	177.0	i	2.5	.	.
COc1ccc(CNC(=O)COC(=O)c2cc(C)oc2C)cc1	10.6	-0.6	.	i	.	.	.
CCOC(=O)c1ccc2c(c1)n(CC)c(/C=C/N(C)c1ccccc1)[n+]2CC	-26.7	6.8	269.6	i	-1.9	.	.
SMILES	NR2E3 ag-1	GAA850 FXN act	T cell HTS	Myeloid diff MLP	NR2E3 ag-2	Myeloid diff CP1	GFP autofluor
COc1ccc2nc(C)cc(N3CCN(S(=O)(=O)c4ccccc4F)CC3)c2c1	-15.1	0.8	225.7	i	2.1	.	.
COc1ccc(S(=O)(=O)N(C)C[C@@H]2Oc3cc(C#CC4CCCCC4)ccc3S(=O)(=O)N([C@@H](C)CO)C[C@@H]2C)cc1	6.5	-0.7	.	i	.	i	0.0
C#CC[N+]1(CC#Cc2ccccc2)CCCC1	11.5	0.4	263.8	+	-3.7	i	0.4
CCc1ccc2c(Cl)c(C(=O)N/N=C/c3c[nH]c4ccccc34)sc2c1	-17.7	2.8	308.0	i	2.8	.	.
Cc1ccsc1C(=O)N1CCC1(C)C(=O)Nc1cccc(C#N)c1 (configuration not stated)	8.3	-1.5	.	i	.	.	.
COc1cc(Cl)ccc1OC1(C)CCN(Cc2ccc(SC)cc2)C1 (configuration not stated)	-21.7	-0.4	.	i	.	.	.
CC1(C)C2CC=C(/C=N/NC(=S)Nc3cccnc3)C1C2 (configuration not stated)	-11.4	0.2	250.4	i	5.6	.	.
NC(N)=NC(=O)c1nc(Cl)c(N)nc1N	2.9	-1.7	100.5	i	0.2	i	0.0
O=C(NN1C(=O)c2ccccc2NC1c1ccco1)c1ccccc1 (configuration not stated)	0.4	-2.7	280.0	+	2.9	i	0.5
COc1ccccc1NC(=O)Cn1c2ccccc2c2nc3n(c(=O)c21)CCS3	10.0	0.4	218.5	+	3.3	i	0.0
Cc1cccc(NC(=O)CS(=O)(=O)c2cn(C)c3ccccc23)c1	6.9	0.2	551.3	i	1.3	.	.
COc1ccc(N2CC(C(=O)OCC(=O)c3ccc(C)cc3)CC2=O)cc1 (configuration not stated)	14.2	0.3	243.6	+	3.6	i	0.3
COc1cc(/C=C2\SC(=S)N(CCC(=O)N3CCN(C)CC3)C2=O)cc(OC)c1OC	-21.0	-0.1	366.3	+	-4.6	i	0.0
Cc1ccc(C)c(S(=O)(=O)N2CCN(C(=O)CCC(=O)c3cc(C)sc3C)CC2)c1	10.0	-1.2	262.8	+	-2.1	i	0.0
CCNC(=O)N(C)c1c(CC)nc2ccc(C(=O)N3CCN(C(=O)c4ccco4)CC3)cn12	15.8	-2.7	.	i	.	.	.
O=C(Nc1sc2c(c1C(=O)NCC1CCCO1)CCCC2)c1cccs1 (configuration not stated)	-34.6	5.9	311.5	i	2.0	i	0.0
O=C1N[C@@H](Cc2ccccc2)COC(=O)[C@@H](Cc2ccc(F)cc2)C/C=C\C[C@@H]1CC(=O)N(CCO)Cc1ccccc1	-16.9	-2.2	428.5	?	.	.	.
OC1(c2ccccc2F)CCN(Cc2nnnn2Cc2ccc(F)cc2)CC1	-5.5	1.0	247.8	+	-1.7	i	0.0
O=[N+]([O-])c1ccc(Sc2nnnn2-c2ccccc2)c(Cl)c1	-27.0	1.5	668.1	+	2.2	i	0.0

Compound activity (PubChem)
